Rows were chosen to be rich in hits. Some 4.7% of all compounds tested hit in one or more screens of this group.
GRIN3A LBD mod: binders of NR3A ligand-binding domain, primary screen, biophysical, differential scanning fluorimetry, uHTS. NR3A LBD differential scanning fluorimetry, Tm shift; 0% = protein alone, 100% = glycine-bound protein. 340,000 compounds, 2.5% hits. Tm shift relative to glycine control, % at 25 µM;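 active = melting temperature shift of at least 10% of the positive control shift, at one fixed dose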
ADAM10 inh: human ADAM10 inhibitors, primary screen, biochemical, QFRET, HTS. Disintegrin and metalloproteinase domain-containing protein 10 (Homo sapiens), O14672. recombinant ADAM10, EDANS/DABCYL FRET peptide cleavage, 3 h. inhibition, % at 7 µM. 370,000 compounds, 0.62% hits;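 active = inhibition above a per-campaign cutoff equal to the mean of compounds falling between control-based bounds plus 3 SD, cut at about 20% in these data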;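 also: 0% = DMSO wells while the 100% control is not disclosed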
Target sequence (O14672 214-748 limits assumed): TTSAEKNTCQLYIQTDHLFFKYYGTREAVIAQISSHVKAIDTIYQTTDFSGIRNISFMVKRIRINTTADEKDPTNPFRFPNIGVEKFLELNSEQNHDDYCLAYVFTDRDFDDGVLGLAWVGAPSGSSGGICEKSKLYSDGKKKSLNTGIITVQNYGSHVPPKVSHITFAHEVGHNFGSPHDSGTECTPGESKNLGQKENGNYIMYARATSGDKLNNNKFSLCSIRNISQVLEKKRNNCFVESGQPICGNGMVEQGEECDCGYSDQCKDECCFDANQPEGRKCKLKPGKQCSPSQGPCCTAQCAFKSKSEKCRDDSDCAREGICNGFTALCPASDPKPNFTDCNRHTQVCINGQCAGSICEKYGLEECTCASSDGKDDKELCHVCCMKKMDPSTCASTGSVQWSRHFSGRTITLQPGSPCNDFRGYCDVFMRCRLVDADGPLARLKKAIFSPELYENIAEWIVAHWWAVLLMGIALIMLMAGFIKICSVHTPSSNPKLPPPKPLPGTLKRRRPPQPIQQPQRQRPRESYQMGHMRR
MPTP block: mitochondrial permeability transition pore inhibitors, primary screen, biochemical, isolated mouse mitochondria, absorbance; Ca2+ swelling absorbance, 30 min; inhibition, % at 10 µM; 360,000 compounds, 1.4% hits; AID 602449, 2012;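 active = inhibition of 50% or more, scaled per plate between neutral and stimulator controls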;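 also: 0% = DMSO wells given calcium and 100% = 1 mM EGTA wells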
ADAM17 inh: ADAM17 inhibitors, primary screen, biochemical, QFRET. recombinant ADAM17, EDANS/DABCYL FRET peptide cleavage. inhibition, % at 6.95 µM. 370,000 compounds, 0.83% hits. AID 720648, 2013. Disintegrin and metalloproteinase domain-containing protein 17 (Homo sapiens), P78536;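 active = inhibition above the mean of compounds lying between control limits plus 3 SD, set per campaign, cut at about 8.5% in these data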;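 also: 0% = DMSO-only wells as the low control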
MT1-MMP act inh: blockers of MT1-MMP proenzyme processing, primary screen, HT1080 RFP-PRO-GFP cells, GFP/RFP fluorescence; Matrix metalloproteinase-14 (Homo sapiens), P50281; GFP/RFP ratio fluorescence, overnight; percent of plate control window, DMSO zero; AID 651647, 2012; GFP/RFP ratio change, % at 20 µM; 360,000 compounds, 0.061% hits;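 active = GFP/RFP ratio change of at least 30% with cell ATP level not reduced by more than half and red fluorescence within 50% of control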
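Material – HT1080 RFP-PRO-GFP cells · Control set – DMSO wells and RFP-L50D-GFP cells · Incubation – overnight cell settling, then overnight compound exposure, 37 °C, 5% CO2 · Compound dosing – single-point 20 µM compound, 1% DMSO · Read-out – GFP/RFP fluorescence ratio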
SKN-1 inh: suppressors of acrylamide-induced Pgst-4::GFP reporter in worms, primary screen, SKN-1 inhibitor project, whole organism, uHTS, GFP/RFP fluorescence ratio, strain VP596 | C. elegans VP596 Pgst-4::GFP/RFP ratio, 24 h | AID 624304, 2012 | inhibition, % at 21.8 µM | 360,000 compounds, 0.49% hits;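 active = interference check ratio from 0.5 to 1.5 plus GFP to RFP signal ratio inhibition reaching or exceeding a fixed threshold, cut at about 30% in these data, passing the limit was not always enough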
An asterisk follows results filed as active; i = inactive; / = not tested or not shown.

SMILES | GRIN3A LBD mod | ADAM10 inh | MPTP block | ADAM17 inh | MT1-MMP act inh | SKN-1 inh
CCNC(=S)N/N=C1\C(=O)c2cccc3cccc1c23 | 1 | -5 | -3 | -5 | 9 | 5
Cc1ccc(N(C(C)C(=O)Nc2ccccc2C(=O)N2CCOCC2)S(C)(=O)=O)cc1C (stereo not drawn) | 0 | 1 | -1 | -6 | -1 | 10
Cc1c(C(=O)NCc2ccc3c(c2)OCCO3)sc(=O)n1Cc1ccc2c(c1)OCO2 | / | -2 | -2 | 2 | 4 | 0
COC(=O)c1ccc(NC(=O)c2ccc(NC(=O)c3ccco3)cc2)cc1 | 25* | -7 | 0 | -4 | -1 | 13
Cc1ccc(Oc2ccc(C(=O)NC3CCSC3=O)cn2)cc1 (stereo not drawn) | 11* | -1 | -3 | 0 | 0 | -9
N#Cc1c(-c2ccccc2)cc(-c2ccc(O)cc2)nc1N | 15* | -344 | 1 | -152 | 5 | -12
CCOc1cccc(CNc2ccc(O)cc2)c1OCc1ccc(Cl)cc1 | -7 | 6 | 3 | 0 | 10 | 16
N/C(=N\OC(=O)c1ccc(Cl)cc1)c1ccccn1 | 2 | 2 | 0 | -2 | 0 | 18
O=C(Nc1cccc(-c2csc(Nc3ccc(Cl)cc3)n2)c1)c1ccccc1 | 25* | 20 | 1 | 4 | 11 | 5
O=C(c1cccs1)n1ccc2ccc(-c3ccc4ccn(C(=O)c5cccs5)c4c3)cc21 | / | -10 | / | -2 | / | /
CCN(c1ccccc1)S(=O)(=O)c1cccc(C(=O)N(C)CCOc2ccccc2)c1 | 3 | -3 | 0 | -3 | 3 | 0
CCOc1cc(N2CCOCC2)c(OCC)cc1NC(=O)COC(=O)C1CCCN1S(=O)(=O)c1ccccc1F (stereo not drawn) | 26* | -4 | 0 | -2 | 3 | 5
CS(=O)(=O)c1ccc2nc(NC(=O)c3ccccc3)sc2c1 | 3 | 0 | 0 | -1 | 3 | 8
O=C(COC(=O)c1ccccc1NS(=O)(=O)c1cccs1)NCC12CC3CC(CC(C3)C1)C2 | -6 | -6 | 7 | -1 | -1 | 5
O=C1OC(N2CCN(C(=O)c3ccco3)CC2)c2ccccc21 (stereo not drawn) | 0 | 5 | -1 | -3 | 2 | -7
Brc1cccc(CNCCCN2CCOCC2)c1 | 0 | -3 | 1 | -3 | 0 | 1
CC(C)(C)N=C1NN=C(c2ccc(Cl)cc2)CS1 | 5 | -14 | 1 | -2 | 5 | 51*
COc1ccccc1C(=O)NCCC(=O)N(C)CC(=O)Nc1ccc(C)cc1 | 1 | 3 | -2 | 2 | -2 | 5
COc1ccc(OC)c2c1sc(=NC(=O)c1ccco1)n2C | 16* | -6 | 0 | -2 | 5 | 5
O=C(Nc1ccc2nc(-c3ccccc3)[nH]c2c1)c1ccco1 | 10 | -63 | 2 | -16 | 8 | 4
O=C(CSC1=NS(=O)(=O)c2cc(Cl)ccc2N1)Nc1ccccc1F | 7 | 7 | 2 | -3 | -5 | 13
Cc1ccc(S(=O)(=O)N2CCOC2CNC(=O)C(=O)NCCN(C)C)cc1 (stereo not drawn) | 13* | -7 | 3 | -4 | -2 | 14
COc1ccc(CCNC(=O)c2ccc(NC3=NC4CS(=O)(=O)CC4S3)cc2)cc1OC (stereo not drawn) | 0 | 0 | -1 | 0 | -4 | 3
C[C@H]1CCC(=O)N([C@H](COc2ccccc2)Cc2ccccc2)CC1 | 2 | 8 | 1 | 8 | -9 | 10
O=C(N/N=C/c1ccncc1)c1ccc(NC(=O)c2cccc(Cl)c2)cc1 | 22* | -5 | -2 | 1 | 5 | -2
SMILES | GRIN3A LBD mod | ADAM10 inh | MPTP block | ADAM17 inh | MT1-MMP act inh | SKN-1 inh
O=S(=O)(Nc1ccc(S(=O)(=O)N2CCOCC2)cc1)c1ccccc1 | 10* | -2 | 0 | -4 | 8 | 5
N=C1/C(=C\c2ccc(-c3cccc(Cl)c3)o2)C(=O)N=C2SC=C(c3ccccc3)N12 | 13* | -11 | 5 | -5 | -18 | 10
CCOc1ccc(Nc2ccc([N+](=O)[O-])c3nonc23)cc1 | -6 | 4 | 25 | 2 | -39 | 37*
N#Cc1cn(CC(=O)NCCc2c[nH]c3ccccc23)c2ccccc12 | -12 | -6 | 3 | 3 | 2 | 15
Cc1cccc2c(CCNC(=O)c3ccc([N+](=O)[O-])cc3)c[nH]c12 | 18* | -6 | 0 | 1 | 2 | -4
O=[N+]([O-])c1ccccc1C=NNc1ccccc1 | -24 | -1 | 1 | 0 | 3 | 15
C[C@H](CO)N1C[C@H](C)[C@@H](CN(C)S(=O)(=O)c2ccccc2)Oc2c(NC(=O)Nc3ccc(C(F)(F)F)cc3)cccc2C1=O | 4 | 19 | -1 | 8 | 0 | 2
COc1ccc(OCC(=O)N2CCN(c3nnc(-c4ccccc4)c4ccccc34)CC2)cc1 | -7 | -3 | 9 | -3 | 0 | -6
O=C(NCc1ccccc1)O[C@H]1CC[C@@]23CCCN2C(=O)CCC[C@H]3C1 | / | -1 | / | -2 | / | /
CC(C)c1ccc(C(=O)Nc2ccc(CN3CCOCC3)cc2)cc1 | 0 | 6 | 0 | 3 | 4 | 70*
COc1ccc(/C=C2\C(=O)N(c3c(Cl)cc(Cl)cc3Cl)N=C2NC(=O)c2cccc([N+](=O)[O-])c2)cc1 | 13* | / | 6 | / | 6 | 4
CCN(CC(=O)NC1CCCC1)S(=O)(=O)c1ccc(Br)cc1 | 11* | 3 | 0 | 3 | -3 | 3
COc1ccc(NS(=O)(=O)c2ccc(O)c(C(=O)OCC(=O)Nc3ccc4c(c3)OCCO4)c2)cc1 | 19* | 1 | 0 | 0 | -1 | 5
CN1c2ccsc2/C(=N/Nc2ccccc2)CS1(=O)=O | -5 | -18 | 0 | -4 | -2 | 9
CCc1noc(C)c1C(=O)Nc1sc(C(=O)N(C)C)c(C)c1C(=O)OC | -1 | -6 | 0 | 2 | 5 | 20
N#Cc1c(Cl)nc(-c2ccncc2)nc1-c1ccccc1 | 11* | 3 | 0 | -2 | 0 | -10
Brc1ccc(OCc2nc(-c3ccccn3)n[nH]2)cc1 | -4 | 3 | -1 | 1 | 2 | 28*
S=C1NC2(CCCCC2)Nc2ccccc21 | 12* | i | -1 | -235 | -6 | 6
C/C(=N\NC(=O)COc1ccccc1)c1ccc(O)cc1 | 13* | 3 | -1 | 2 | 2 | 6
CCOC(=O)N1CCC(NC(=O)CC(NS(=O)(=O)c2ccc(C)cc2)c2ccco2)CC1 (stereo not drawn) | -3 | 18 | -3 | 2 | -1 | 28

From PubChem BioAssay
